Source: ChEMBL document CHEMBL1687889, “Antitumor agents. 284. New desmosdumotin B analogues with bicyclic B-ring as cytotoxic and antitubulin agents” (J Med Chem, 2011)
Activity calls are given as the source filed them. The calls are words filed in the database; no cut-off is given here.

Tests used:
[1] = system: HCT-8; assay: Antiproliferative activity against human HCT8 cells after 3 days by sulforhodamine B assay; type: functional; conditions: HCT-8, 72 h
How it was run: (§1)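 Cells grown in RPMI-1640 with 25 mM HEPES, 0.25% sodium bicarbonate, 10% FBS and 100 μg/mL kanamycin. Exposed to compound for 3 days, with at most 0.5% v/v DMSO. Attached cells fixed in cold 50% TCA, stained with 0.4% sulforhodamine B, and the bound dye solubilized. A562 read. GI50 is the concentration giving a 50% absorbance drop versus untreated cells.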

[2] = system: A549; assay: Antiproliferative activity against human A549 cells after 3 days by sulforhodamine B assay; type: functional; conditions: A549, 72 h; how it was run: as §1
[3] = system: MCF7; assay: Antiproliferative activity against human MCF7 cells after 3 days by sulforhodamine B assay; type: functional; conditions: MCF7, 72 h
[4] = system: KB; assay: Antiproliferative activity against human KB cells after 3 days by sulforhodamine B assay; type: functional; conditions: 72 h; how it was run: as §1
[5] = Antiproliferative activity against human KBVIN cells after 3 days by sulforhodamine B assay; type: functional; conditions: 72 h; how it was run: as §1
[6] = system: PC-3; assay: Antiproliferative activity against human PC3 cells at 20 ug/ml after 3 days by sulforhodamine B assay; type: functional, cell-based
[7] = system: HepG2; assay: Antiproliferative activity against human HepG2 cells at 20 ug/ml after 3 days by sulforhodamine B assay; type: functional, cell-based
[8] = system: A549; assay: Inhibition of microtubule polymerization in human A549 cells after 24 hs by immunofluorescence staining; type: cell-based
How it was run: (§2)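 A549 cells held in chamber slides 12 h, then exposed to compound (0.1 nM) or DMSO for 24 h at 37 °C; fixed in 4% paraformaldehyde/PBS, permeabilized with 0.5% Triton X-100, stained with anti-α-tubulin monoclonal plus FITC secondary and DAPI for nuclei; microtubules and mitotic spindles scored by fluorescence microscopy. Comparators: colchicine 100 nM, paclitaxel 1.5 nM, doxorubicin 500 nM.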

[9] = system: A549; assay: Inhibition of spindle formation in human A549 cells after 24 hs by DAPI staining; type: functional, cell-based; how it was run: as §2
[10] = system: HCT-8; assay: Antiproliferative activity against human HCT8 cells at 20 ug/ml after 3 days by sulforhodamine B assay; type: functional, cell-based
[11] = system: A549; assay: Antiproliferative activity against human A549 cells at 20 ug/ml after 3 days by sulforhodamine B assay; type: functional, cell-based
[12] = system: MCF7; assay: Antiproliferative activity against human MCF7 cells at 20 ug/ml after 3 days by sulforhodamine B assay; type: functional, cell-based
[13] = system: KB; assay: Antiproliferative activity against human KB cells at 20 ug/ml after 3 days by sulforhodamine B assay; type: functional, cell-based
[14] = system: KBVIN; assay: Antiproliferative activity against human KBVIN cells at 20 ug/ml after 3 days by sulforhodamine B assay; type: functional, cell-based
[15] = Inhibition of tubulin assembly after 20 mins by turbidimetric assay
How it was run: (§3)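 Turbidimetry at 350 nm. 10 μM (1.0 mg/mL) tubulin preincubated with compound for 15 min at 30 °C without GTP, then chilled, and 0.4 mM GTP added. Turbidity followed for 20 min at 30 °C after a temperature jump from 0 °C. IC50 is the concentration halving the turbidity increase relative to control.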

[16] = Binding affinity to tubulin at 40 uM
[17] = system: PC-3; assay: Antiproliferative activity against human PC3 cells after 3 days by sulforhodamine B assay; type: functional; conditions: PC-3, 72 h
[18] = system: DU-145; assay: Antiproliferative activity against human DU145 cells after 3 days by sulforhodamine B assay; type: functional; conditions: DU-145, 72 h
[19] = system: HepG2; assay: Antiproliferative activity against human HepG2 cells after 3 days by sulforhodamine B assay; type: functional; conditions: HepG2, 72 h
How it was run: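 Sulforhodamine B assay over 3 days in culture, with at most 0.5% v/v DMSO. Attached cells fixed in cold 50% TCA, stained with 0.4% SRB, and the dye solubilized. Absorbance read at 562 nm. GI50 is the concentration causing a 50% fall in absorbance relative to untreated cells.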

[20] = Displacement of [3H]colchicine from tubulin at 5 uM for 10 mins
How it was run: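 1.0 μM tubulin incubated with 5.0 μM [3H]colchicine and 5.0 μM inhibitor for 10 min at 37 °C, when control samples reach about 40–60% of maximal colchicine binding. Result given as percent inhibition of colchicine binding.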

[21] = Partial inhibition of tubulin assembly after 20 mins at 4 uM by turbidimetric assay; how it was run: as §3

SMILES | GI50 [1] [µM] | GI50 [2] [µM] | GI50 [4] [µM] | GI50 [5] [µM] | Activity [6] | Activity [7] | Activity [10] | Activity [11] | Activity [12] | Activity [13] | GI50 [17] [µM] | GI50 [18] [µM] | GI50 [19] [µM] | other results
CCC1=C(O)c2c(oc(-c3cccc4ccccc34)c(Br)c2=O)C(CC)(CC)C1=O | 13.9 | 25.6 | 6.41 | 12 | inactive | inactive |  |  |  |  |  |  |  | GI50 [3]: 24.6 µM
COc1cc2c(c(OC)c1OC)-c1ccc(OC)c(=O)cc1[C@@H](NC(C)=O)CC2 |  |  |  |  |  |  |  |  |  |  |  |  |  | inhibition [8]: Active; inhibition [9]: Active
CCC1=C(O)c2c(oc(-c3c4ccccc4cc4ccccc34)cc2=O)C(CC)(CC)C1=O |  |  |  |  | inactive | inactive | inactive | inactive | inactive | inactive |  |  |  | Activity [14]: inactive
CCC1=C(O)c2c(oc(-c3ccccc3)cc2=O)C(CC)(CC)C1=O [6,8,8-TRIETHYL DESMOSDUMOTIN B] |  |  |  | 1.07 | inactive | inactive | inactive | inactive | inactive | inactive |  |  |  | IC50 [15]: Not Active; Activity [16]: inactive
CC1=C(O)C(C)(C)c2oc(-c3ccccc3)cc(=O)c2C1=O [DESMOTUMOTIN B] |  |  |  | 13.5 | inactive | inactive | inactive | inactive | inactive | inactive |  |  |  | 
CCC1=C(O)c2c(oc(-c3c(O)ccc4sccc34)cc2=O)C(CC)(CC)C1=O | 3.66 | 3.17 | 0.76 | 0.78 |  |  |  |  |  |  | 21.5 | 1.12 | 1.02 | IC50 ([15]; read-out: IC50): 3.4 µM; inhibition [20]: 52%
CCC1=C(O)c2c(oc(-c3csc4ccccc34)cc2=O)C(CC)(CC)C1=O | 0.13 | 0.06 | 0.08 | 0.07 |  |  |  |  |  |  | 0.16 |  | 0.13 | GI50 [3]: 0.11 µM; IC50 ([15]; read-out: IC50): 2 µM; inhibition [20]: 78%; inhibition [8]: Active; inhibition [9]: Active
CCC1=C(O)c2c(oc(-c3ccc(OC)c4ccc(OC)cc34)cc2=O)C(CC)(CC)C1=O |  |  |  |  | inactive | inactive | inactive | inactive | inactive | inactive |  |  |  | Activity [14]: inactive
CCC1=C(O)c2c(oc(-c3cccc4c3oc3ccccc34)cc2=O)C(CC)(CC)C1=O |  |  |  |  | inactive | inactive | inactive | inactive | inactive | inactive |  |  |  | Activity [14]: inactive
CCC1=C(O)c2c(oc(-c3csc4ccc(C)cc34)cc2=O)C(CC)(CC)C1=O | 93.1 | > 98 | 53.9 | > 98 |  |  |  |  |  |  | > 98 | > 98 | > 98 | 
CCC1=C(O)c2c(oc(-c3sc4ccccc4c3C)cc2=O)C(CC)(CC)C1=O | > 25 | > 25 | > 25 | > 25 |  |  |  |  |  |  | > 25 | > 25 | > 25 | 
CCC1=C(O)c2c(oc(-c3csc4ccc(Br)cc34)cc2=O)C(CC)(CC)C1=O | 42.2 | 42.2 | 26.4 | 10.6 |  |  |  |  |  |  | 38 | 31.7 | 30.6 | 
CCC1=C(O)c2c(oc(-c3ccc4sccc4c3)cc2=O)C(CC)(CC)C1=O | > 25 | > 25 | 11.2 | > 25 |  |  |  |  |  |  | > 25 | 10.4 | > 25 | 
CCC1=C(O)c2c(oc(-c3ccc4ccccc4c3)cc2=O)C(CC)(CC)C1=O | 1.29 | 1.16 | 1.03 | 1.16 |  |  |  |  |  |  | 2.58 |  | 1.55 | GI50 [3]: 1.42 µM; inhibition [20]: 29%; inhibition [21]: Active
CCC1=C(O)c2c(oc(-c3c(C)sc4ccccc34)cc2=O)C(CC)(CC)C1=O | 2.7 | 1.35 | 0.61 | 0.76 |  |  |  |  |  |  | 90.7 | 3.92 | 2.03 | IC50 ([15]; read-out: IC50): 3.4 µM; inhibition [20]: 38%
CCC1=C(O)c2c(oc(-c3ccc4c(c3)c3ccccc3n4CC)cc2=O)C(CC)(CC)C1=O |  |  |  |  | inactive | inactive | inactive | inactive | inactive | inactive |  |  |  | Activity [14]: inactive
CCC1=C(O)c2c(oc(-c3cccc4ccsc34)cc2=O)C(CC)(CC)C1=O | 11.2 | 5.84 | 2.49 | 0.94 |  |  |  |  |  |  | 3.81 | 0.74 | 1.9 | 
CCC1=C(O)c2c(oc(-c3c(OC)c(OC)cc4ccccc34)cc2=O)C(CC)(CC)C1=O |  |  |  | 35.7 |  |  | inactive | inactive |  | inactive |  |  |  | 
